Assay results taken from ChEMBL document CHEMBL1131041 (J Med Chem, 1998).

Columns and labels:
[1] = species: Mus musculus; assay: (§1) Partial agonist activity expressed as inhibition of contraction of mouse vas deferens (MVD) smooth muscle at 1 uM conc.; assay type: functional, Muscle tissue
Method in brief: (§2)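 Agonist action on electrically driven tissues at 37 °C: GPI (1 g tension, 0.4-ms pulses) and Mg-free MVD (0.5 g, 2-ms pulses), 0.1 Hz. Percent inhibition of contraction height read 10 min after 1 μM compound; for stronger agonists, IC50 from concentration–response curves (2–4 tissues, nonlinear least squares). Selectivity = GPI IC50/MVD IC50.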

[2] = biological target: T1, Kappa-type opioid receptor (Cavia porcellus, UniProt P41144); assay: Displacement of [125I]OXY from Opioid receptor kappa 2b of guinea pig brain membranes (pretreated with BIT(mu) and FIT(delta) and in the presence of (-)U50,488)
T1 sequence (P41144 whole entry): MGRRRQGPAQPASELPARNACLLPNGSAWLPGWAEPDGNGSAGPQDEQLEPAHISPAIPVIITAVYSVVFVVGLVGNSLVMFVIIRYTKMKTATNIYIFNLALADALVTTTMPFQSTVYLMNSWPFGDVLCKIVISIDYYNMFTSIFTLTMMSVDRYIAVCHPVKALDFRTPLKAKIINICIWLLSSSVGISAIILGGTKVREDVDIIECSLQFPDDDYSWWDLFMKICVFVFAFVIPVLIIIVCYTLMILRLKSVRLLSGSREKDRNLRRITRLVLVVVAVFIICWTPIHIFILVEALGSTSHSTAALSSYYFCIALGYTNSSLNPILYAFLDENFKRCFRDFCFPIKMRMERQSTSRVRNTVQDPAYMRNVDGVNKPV
Method in brief: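 Guinea pig brain membranes depleted of μ/δ sites by BIT and FIT, labelled with 0.01 nM [125I]IOXY in presence of 5 μM (−)U50,488. Incubation 4–6 h at 4 °C in 50 mM Tris-HCl pH 7.4 with 10 mM NaCl, protease inhibitors and 1 μg/mL captopril.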

[3] = biological target: Delta-type opioid receptor (Mus musculus) (UniProt P32300); assay: Displacement of DPDPE from Opioid receptor delta 1 of mouse vas deferens (MVD) smooth muscle
Chain of Delta-type opioid receptor (Mus musculus) (P32300 whole entry): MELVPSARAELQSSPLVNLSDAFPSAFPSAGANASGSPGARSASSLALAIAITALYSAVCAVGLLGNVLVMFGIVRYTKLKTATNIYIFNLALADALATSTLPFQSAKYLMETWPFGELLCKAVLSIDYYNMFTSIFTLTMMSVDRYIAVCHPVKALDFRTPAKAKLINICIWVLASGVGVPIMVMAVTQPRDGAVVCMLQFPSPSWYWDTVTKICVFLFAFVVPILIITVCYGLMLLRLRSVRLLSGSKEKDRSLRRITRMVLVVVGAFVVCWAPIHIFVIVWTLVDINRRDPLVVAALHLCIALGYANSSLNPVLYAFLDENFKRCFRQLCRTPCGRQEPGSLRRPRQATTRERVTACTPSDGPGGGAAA
Method in brief: (§3)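 Mouse vas deferens (male ICR, 25–40 g) in Mg-free oxygenated Krebs at 37 °C, 0.5 g tension; transmural 0.1 Hz, 2-ms pulses, supramaximal voltage. Control DPDPE curve first; then 1 μM compound 30 min, 30 min wash, cumulative DPDPE curve (3-min steps) repeated. IC50 ratio = shifted/control IC50; Ke = [antagonist]/(ratio − 1); n ≥ 3.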

[4] = biological target: T1, Kappa-type opioid receptor; assay: Displacement of [3H]U-69593 from Opioid receptor kappa 1 of guinea pig brain membranes (pretreated with BIT and FIT to block mu and delta sites)
Method in brief: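 Guinea pig brain membranes pretreated with BIT and FIT, labelled with [3H]U69,593. Incubation 4–6 h at 25 °C in 50 mM Tris-HCl pH 7.4 with protease inhibitors and 1 μg/mL captopril. Nonspecific binding with 1 μM U69,593. 8–10 concentrations, twice.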

[5] = biological target: Mu-type opioid receptor (Rattus norvegicus, UniProt P33535); assay: Displacement of [3H]DAMGO from Opioid receptor mu 1 of rat brain membranes; assay type: cell membranes, Membrane
Chain of Mu-type opioid receptor (P33535 whole entry): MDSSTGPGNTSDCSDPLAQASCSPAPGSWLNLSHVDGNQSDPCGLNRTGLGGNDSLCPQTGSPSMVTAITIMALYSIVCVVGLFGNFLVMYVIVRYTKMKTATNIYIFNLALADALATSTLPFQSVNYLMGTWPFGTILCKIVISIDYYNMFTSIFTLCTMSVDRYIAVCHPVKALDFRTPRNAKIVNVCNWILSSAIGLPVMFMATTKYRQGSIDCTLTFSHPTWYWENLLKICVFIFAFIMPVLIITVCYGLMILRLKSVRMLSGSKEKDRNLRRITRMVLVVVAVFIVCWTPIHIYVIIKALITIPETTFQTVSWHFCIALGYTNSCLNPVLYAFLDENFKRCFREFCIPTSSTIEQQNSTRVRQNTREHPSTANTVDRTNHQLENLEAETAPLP
Method in brief: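 Rat brain membranes labelled with [3H]DAMGO. Incubation 4 h at 25 °C in 50 mM Tris-HCl pH 7.4 with protease inhibitor cocktail. Nonspecific binding defined with 20 μM levallorphan. 8–10 test concentrations, run twice; IC50 and slope factor derived.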

[6] = biological target: T2, Delta-type opioid receptor (Rattus norvegicus, UniProt P33533); assay: Displacement of [3H]DADLE from morphine-insensitive Opioid receptor delta 1 (presence of 50 nM morphine) of rat brain membranes; assay type: cell membranes, Membrane
T2 sequence (P33533 whole entry): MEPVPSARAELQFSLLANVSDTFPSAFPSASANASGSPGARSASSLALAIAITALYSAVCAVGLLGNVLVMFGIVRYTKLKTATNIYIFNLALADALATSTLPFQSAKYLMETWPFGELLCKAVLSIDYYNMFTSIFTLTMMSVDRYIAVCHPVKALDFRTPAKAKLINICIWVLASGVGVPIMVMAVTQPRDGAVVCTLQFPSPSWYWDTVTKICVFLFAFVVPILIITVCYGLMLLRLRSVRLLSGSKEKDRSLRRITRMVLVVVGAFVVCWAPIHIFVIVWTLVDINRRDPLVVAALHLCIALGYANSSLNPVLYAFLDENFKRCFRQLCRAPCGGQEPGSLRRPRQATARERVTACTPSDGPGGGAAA
Method in brief: (§4)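 Rat brain membranes pretreated with (+)-trans-[…], labelled with 2.0 nM [3H]DADLE, plus 50 nM morphine (δcx-2) or 300 nM DELT-II (δcx-1). Incubation 4–6 h at 25 °C in 10 mM Tris-HCl pH 7.4 with 100 mM NaCl, 3 mM MnCl2, 2 μM GTP, 5 mM 2-mercaptoethanol and protease inhibitors. 8–10 concentrations, twice.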

[7] = biological target: T2, Delta-type opioid receptor; assay: Displacement of [3H]DADLE from morphine-sensitive Opioid receptor delta 1 (presence of 300 nM DELT-II) of rat brain membranes; assay type: cell membranes, Membrane; method in brief: as §4
[8] = biological target: T2, Delta-type opioid receptor; assay: Displacement of [3H]DADLE from Opioid receptor delta 1 of rat brain membranes (DAMGO quenching mu receptor); assay type: cell membranes, Membrane
Method in brief: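 Rat brain membranes labelled with [3H]DADLE. Incubation 3–4 h at 25 °C in 10 mM Tris-HCl pH 7.4 with 100 mM choline chloride, 3 mM MnCl2, 100 nM DAMGO (μ block) and protease inhibitors. Levallorphan 20 μM for nonspecific binding. 8–10 concentrations, duplicate runs.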

[9] = Relative affinity for guinea pig kappa1 and rat delta receptors
[10] = biological target: Opioid receptors; mu & delta (Rattus norvegicus) (UniProt P33533+P33535); assay: Relative affinity for mu and delta receptors in rat brain membranes; assay type: cell membranes
Chain of Opioid receptors; mu & delta (Rattus norvegicus) (P33533 whole entry, looked up): as the sequence (P33533 whole entry) above
Chain of Opioid receptors; mu & delta (Rattus norvegicus) (P33535 whole entry, looked up): as the sequence (P33535 whole entry) above

[11] = species: Cavia porcellus; assay: (§5) Partial agonist activity expressed as inhibition of contraction of guinea pig ileal longitudinal muscle myenteric plexus (GPI) at 1 uM conc.; assay type: functional, Muscle tissue; method in brief: as §2
[12] = species: Mus musculus; conditions: Muscle tissue
[13] = species: Cavia porcellus; assay: Binding affinity of compound was measured on electrically stimulated guinea pig ileal longitudinal muscle myenteric plexus (GPI) preparation using PL017 as standard antagonist; assay type: functional; conditions: Muscle tissue
Method in brief: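 Electrically stimulated guinea pig ileum longitudinal muscle–myenteric plexus (male Hartley, 250–500 g) in oxygenated Krebs at 37 °C, 1 g tension; 0.1 Hz, 0.4-ms pulses. Tissue preincubated 30 min with 1 μM compound, washed 30 min, then cumulative PL-017 curve repeated. Ke = [antagonist]/(IC50 ratio − 1); n ≥ 3.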

[14] = biological target: Delta-type opioid receptor (Mus musculus) (UniProt P32300); assay: Displacement of DPDPE from Opioid receptor delta 1 of mouse vas deferens (MVD)smooth muscle; method in brief: as §3
[15] = biological target: Mu-type opioid receptor (Mus musculus) (UniProt P42866); assay: Compound was tested for antagonist activity against Opioid receptor mu 1 on electrically stimulated guinea pig ileal longitudinal muscle myenteric plexus (GPI) using PL017 as antagonist ligand. IC50 ratio = IC50(agonist)/IC50 (control); assay type: functional; conditions: Cavia porcellus; target entry is the homologue from another species
Chain of Mu-type opioid receptor (Mus musculus) (P42866 whole entry): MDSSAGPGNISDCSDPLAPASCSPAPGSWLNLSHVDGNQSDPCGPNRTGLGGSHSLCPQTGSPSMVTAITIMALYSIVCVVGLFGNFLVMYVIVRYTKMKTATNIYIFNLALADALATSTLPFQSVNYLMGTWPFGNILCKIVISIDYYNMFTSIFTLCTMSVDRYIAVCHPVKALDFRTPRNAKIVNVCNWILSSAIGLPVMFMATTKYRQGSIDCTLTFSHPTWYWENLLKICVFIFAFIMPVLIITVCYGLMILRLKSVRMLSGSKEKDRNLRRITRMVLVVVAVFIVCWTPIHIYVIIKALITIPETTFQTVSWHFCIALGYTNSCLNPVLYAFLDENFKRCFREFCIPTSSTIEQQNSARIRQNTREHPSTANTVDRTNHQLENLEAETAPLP
Method in brief: (§6)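 Guinea pig ileum longitudinal muscle–myenteric plexus (male Hartley, 250–500 g) in oxygenated Krebs at 37 °C, 1 g tension; 0.1 Hz, 0.4-ms pulses, supramaximal voltage. Control PL-017 curve first; 1 μM compound 30 min, 30 min wash, cumulative PL-017 curve repeated. IC50 ratio = antagonized/unantagonized IC50; n ≥ 3.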

[16] = Selectivity for mu receptor of guinea pig Ileum (GPI) and delta receptor of delta opioid receptor of mouse vas deferens (MVD) smooth muscle preparation; assay type: tissue-based
[17] = species: Cavia porcellus; assay: as §5; assay type: functional, organism-based; conditions: Muscle tissue; method in brief: as §2
[18] = species: Mus musculus; assay: as §1; assay type: functional, organism-based; conditions: Muscle tissue; method in brief: as §2
[19] = biological target: Opioid receptors; mu & delta (Homo sapiens) (UniProt P41143+P35372); assay: IC50 selectivity for mu receptor of guinea pig Ileum (GPI) and delta receptor of delta opioid receptor of mouse vas deferens (MVD) smooth muscle preparation; assay type: tissue-based; method in brief: as §2
Chain of Opioid receptors; mu & delta (Homo sapiens) (P35372 whole entry, looked up): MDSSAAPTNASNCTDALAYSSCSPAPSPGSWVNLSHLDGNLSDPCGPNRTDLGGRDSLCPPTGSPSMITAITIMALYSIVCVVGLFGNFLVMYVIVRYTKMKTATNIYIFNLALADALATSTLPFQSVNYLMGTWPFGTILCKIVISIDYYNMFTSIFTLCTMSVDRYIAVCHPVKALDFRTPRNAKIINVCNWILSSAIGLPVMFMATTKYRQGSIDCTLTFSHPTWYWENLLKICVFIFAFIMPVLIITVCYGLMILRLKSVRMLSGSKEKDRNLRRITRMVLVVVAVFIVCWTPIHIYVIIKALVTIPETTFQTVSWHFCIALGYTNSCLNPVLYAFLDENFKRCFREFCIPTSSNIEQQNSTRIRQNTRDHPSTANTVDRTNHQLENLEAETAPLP
Chain of Opioid receptors; mu & delta (Homo sapiens) (P41143 whole entry, looked up): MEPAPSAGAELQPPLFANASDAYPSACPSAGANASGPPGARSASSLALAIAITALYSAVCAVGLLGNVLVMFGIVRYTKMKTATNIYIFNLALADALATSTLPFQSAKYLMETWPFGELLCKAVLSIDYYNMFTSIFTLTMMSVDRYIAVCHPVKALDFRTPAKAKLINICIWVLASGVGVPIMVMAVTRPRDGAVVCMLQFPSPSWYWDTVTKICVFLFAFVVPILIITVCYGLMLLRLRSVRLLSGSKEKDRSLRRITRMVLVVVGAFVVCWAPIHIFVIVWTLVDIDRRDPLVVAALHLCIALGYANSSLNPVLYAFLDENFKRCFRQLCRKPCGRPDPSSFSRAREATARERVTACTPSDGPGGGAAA

[20] = biological target: Mu-type opioid receptor (Mus musculus) (UniProt P42866); assay: Compound was tested for antagonist activity against dOpioid receptor mu 1 on electrically stimulated guinea pig ileal longitudinal muscle myenteric plexus (GPI) using PL017as standard antagonist; e denotes 'the agonist effects precluded the determination of antagonist effects'; assay type: functional; conditions: Cavia porcellus; filed as agonist; target entry is the homologue from another species; method in brief: as §6
[21] = biological target: Delta-type opioid receptor (Mus musculus) (UniProt P32300); assay: Compound was tested for antagonist activity against Opioid receptor delta 1 on mouse vas deferens (MVD) smooth muscle preparation using DPDPE as antagonist ligand; e denotes the agonist effects precluded the determination of antagonist effects; assay type: functional; conditions: filed as agonist; method in brief: as §3
[22] = biological target: Delta-type opioid receptor (Mus musculus) (UniProt P32300)

Row | Structure (SMILES) | Max response [1] [%] | Ki [2] [nM] | Ratio [3] | Ki [4] [nM] | Ki [5] [nM] | Ki [6] [nM] | Ki [7] [nM] | Ki [8] [nM] | Selectivity ratio [9] | Selectivity ratio [10] | Max response [11] [%] | Ke [13] [nM] | Ke [14] [nM] | Ratio [15] | Selectivity ratio [16] | other results
1 | Oc1ccc2c3c1OC1c4[nH]c5cc(OCc6ccccc6)ccc5c4C[C@@]4(O)[C@@H](C2)N(CC2CC2)CC[C@]314 (stereo partly drawn) | 25 | 461 | 260 | 470 | 676 | 6.3 | 201 | 6.7 | 70 | 101 | 0 | – | – | – | – | Ke [12]: 3.9 nM
2 | Oc1ccc2c3c1OC1c4[nH]c5cccc(OCc6ccccc6)c5c4C[C@@]4(O)[C@@H](C2)N(CC2CC2)CC[C@]314 (stereo partly drawn) | 70 | 109 | – | 539 | 360 | 17.2 | 74.1 | 14.8 | 36 | 24 | 86 | – | – | – | – | –
3 | Oc1ccc2c3c1OC1c4[nH]c5cccc(Oc6ccccc6)c5c4C[C@@]4(O)[C@@H](C2)N(CC2CC2)CC[C@]314 (stereo partly drawn) | 27 | 353 | – | 1310 | 1430 | 114 | 395 | 67.9 | 19 | 21 | 28 | 590 | 17 | 2.7 | 35 | –
4 | Oc1ccc2c3c1OC1c4[nH]c5ccc(-c6ccccc6)cc5c4C[C@@]4(O)[C@@H](C2)N(CC2CC2)CC[C@]314 (stereo partly drawn) | 25 | 186 | 110 | 354 | 165 | 24.7 | 121 | 15.8 | 22 | 10 | 0 | 110 | 9.4 | – | 12 | –
5 | Oc1ccc2c3c1OC1c4[nH]c5c(OCc6ccccc6)cccc5c4C[C@@]4(O)[C@@H](C2)N(CC2CC2)CC[C@]314 (stereo partly drawn) | – | 112 | 610 | 258 | 159 | 2.5 | 73.3 | 3.1 | 83 | 51 | – | – | 1.7 | – | – | IC50 [17]: 1700 nM; IC50 [18]: 9500 nM; Selectivity ratio [19]: 0.18
6 | Oc1ccc2c3c1OC1c4[nH]c5c(Oc6ccccc6)cccc5c4C[C@@]4(O)[C@@H](C2)N(CC2CC2)CC[C@]314 (stereo partly drawn) | – | 56.8 | 4000 | 33.6 | 34.2 | 0.61 | 18.7 | 0.71 | 47 | 48 | – | – | 0.25 | – | – | IC50 [17]: 450 nM; IC50 [18]: 4100 nM; Selectivity ratio [19]: 0.11
7 | Oc1ccc2c3c1OC1c4[nH]c5ccc(Oc6ccccc6)cc5c4C[C@@]4(O)[C@@H](C2)N(CC2CC2)CC[C@]314 (stereo partly drawn) | 11 | 199 | 93 | 75.2 | 292 | 4.9 | 204 | 17.9 | 4 | 16 | 8 | 770 | 11 | – | 70 | –
8 | Oc1ccc2c3c1OC1c4[nH]c5ccc(/C=C/c6ccccn6)cc5c4C[C@@]4(O)[C@@H](C2)N(CC2CC2)CC[C@]314 (stereo partly drawn) | – | 21.4 | – | 20.1 | 76 | 4 | 17.4 | 3.7 | 5 | 21 | – | – | – | – | – | IC50 [17]: 2600 nM; IC50 [18]: 220 nM; Ratio [20]: Agonist; Ratio [21]: Agonist; Selectivity ratio [19]: 12
9 | Oc1ccc2c3c1O[C@H]1c4[nH]c5ccccc5c4C[C@@]4(O)[C@@H](C2)N(CC2CC2)CC[C@]314 [NALTRINDOLE] | 16 | 19.9 | – | 34.1 | – | 0.24 | 12.3 | 0.29 | – | – | 18 | 43 | 0.49 | – | – | –
10 | Oc1ccc2c3c1OC1c4[nH]c5c(-c6ccccc6)cccc5c4C[C@@]4(O)[C@@H](C2)N(CC2CC2)CC[C@]314 (stereo partly drawn) | 35 | 89.9 | – | 312 | 124 | 0.46 | 51.4 | 2.1 | 149 | 59 | 37 | 310 | – | 4.2 | 172 | Ke [22]: 1.8 nM
11 | Oc1ccc2c3c1OC1c4[nH]c5ccc(OCc6ccccc6)cc5c4C[C@@]4(O)[C@@H](C2)N(CC2CC2)CC[C@]314 (stereo partly drawn) | 35 | 85.8 | 210 | 82.1 | 81 | 1.7 | 14.9 | 4.4 | 19 | 18 | 24 | 560 | 4.8 | 2.8 | 117 | –
12 | Oc1ccc2c3c1OC1c4[nH]c5cccc(-c6ccccc6)c5c4C[C@@]4(O)[C@@H](C2)N(CC2CC2)CC[C@]314 (stereo partly drawn) | 22 | 435 | 16 | 2970 | 1510 | 127 | 284 | 52.4 | 57 | 29 | 0 | 710 | 66 | 2.4 | 11 | –
13 | Oc1ccc2c3c1OC1c4[nH]c5cc(-c6ccccc6)ccc5c4C[C@@]4(O)[C@@H](C2)N(CC2CC2)CC[C@]314 (stereo partly drawn) | 36 | 660 | 49 | 632 | 1280 | 14.2 | 299 | 18 | 35 | 71 | 2 | – | 21 | – | – | –
